{"data": "Measured values gathered from unrelated publications", "target": "Procathepsin L (CTSL, Homo sapiens, UniProt P07711)", "observed": "enzyme activity", "mode": "inhibitor", "note": "Each line is one published result; the experiments were not run side by side. pIC50, pKi: −log10 of the molar value."}
{"Compound": "COc1cccc2[nH]c(C(=O)N[C@@H](CC(C)C)C(=O)N[C@@H](C[C@@H]3CCNC3=O)C(=O)CO)cc12", "endpoint": "pIC50", "result": 6.84}
{"Compound": "CN(C(=O)[C@H](Cc1ccccc1)NC(=O)[C@@H](NC(=O)OCc1ccccc1)C(C)(C)C)N(C#N)CCC(N)=O", "endpoint": "pKi", "result": 7.28}
{"Compound": "CC(C)(C)OC(=O)Nc1cccn([C@@H](CC2CC2)C(=O)N[C@@H](C[C@@H]2CCNC2=O)C(=O)C(=O)NCc2ccccc2)c1=O", "endpoint": "pIC50", "result": 6.54}
{"Compound": "CC[C@H]1NC(=O)[C@@H]2CSC(=N2)[C@@H](Cc2ccccc2)N(C)C(=O)[C@@H]2CCCN2C(=O)[C@H](C(C)C)N(C)C(=O)[C@H](Cc2ccccc2)OC(=O)[C@H](C)[C@@H](C)NC(=O)[C@@H]([C@@H](C)O)NC(=O)[C@@H](CC(C)C)N(C)C(=O)[C@@H]2CSC1=N2", "endpoint": "pIC50", "result": 4.85}
{"Compound": "CC(C)C[C@H](NC(=O)[C@H]1O[C@@H]1C(=O)O)C(=O)NCCCCN=C(N)N", "endpoint": "pIC50", "result": 7.48}
{"Compound": "O=C(Cn1nnc2ccccc21)Nc1ccccc1N1CCc2sccc2C1", "test": "FRET", "endpoint": "pIC50", "result": 5.00}
{"Compound": "COc1cc(Nc2ncc(F)c(Nc3ccc4c(n3)NC(=O)C(C)(C)O4)n2)cc(OC)c1OC", "endpoint": "pIC50", "result": 5.20}
{"Compound": "COC(=O)c1c(C)[nH]c(C(=O)COn2nnc3ccc(S(=O)(=O)N(C)C)cc32)c1C", "test": "FRET", "endpoint": "pIC50", "result": "< 4.00"}
{"Compound": "CC[C@H](NC(=O)OCc1ccccc1)C(=O)N[C@H](C(=O)N[C@@H](CC(C)C)C(=O)N(C)N(C#N)CCC(N)=O)C(C)(C)C", "endpoint": "pKi", "result": 7.65}
